Screening results from PubChem.
Hits are enriched below; roughly 2.1% of the tested compounds scored in any of these assays.
KLK5 inh – human KLK5 protease inhibitors, primary screen, biochemical, 1536-well; inhibition, % at 5 µM; recombinant hK5, fluorogenic AMC substrate cleavage; 0.59% of 210,000 active; Kallikrein-5 (Homo sapiens), Q9Y337;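 active = inhibition of 40% or more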;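 note: 0% = enzyme controls without compound and 100% = no-enzyme blanks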
FXIIa inh – human FXIIa protease inhibitors, primary screen, biochemical, 1536-well; Coagulation factor XII (Homo sapiens), P00748; AID 800, 2007; 0.3% of 220,000 active; purified FXIIa, Boc-QGR-AMC fluorogenic substrate, 2 h; inhibition, % at 5 µM; in the data active = inhibition above about 40%;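 note: 0% = enzyme with no compound and 100% = blank without enzyme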
EP2 mod – EP2 receptor modulators, cAMP readout, primary screen, cell-based, HTRF cAMP, PGE2 stimulation; Prostaglandin E2 receptor EP2 subtype (Homo sapiens), P43116; EP2-expressing cells, cAMP HTRF FRET, PGE2 co-stimulation; induction, % at 25 µM; 0.83% of 260,000 active;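 active = compounds whose cAMP rise, as percent of the full-agonist control response, exceeds 60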;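 note: rat C6 glioma line stably carrying human EP2 under a CMV promoter; the protocol text gives 20 µM as final concentration; 100% = response of wells given 1 µM PGE2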
thrombin 1536 – human alpha-thrombin inhibitors, primary screen, counter-screen for coagulation protease inhibitor project, biochemical, 1536-well, fluorogenic AMC substrate. Prothrombin (Homo sapiens), P00734. Boc-VPR-AMC fluorogenic substrate cleavage. inhibition, % at 5 µM. 0.26% of 220,000 active. AID 1046, 2008;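 active = inhibition at or above 40%; inactive = inhibition below 40%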;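 note: 0% = enzyme with no compound and 100% = wells without enzyme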
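Material: human alpha-thrombin enzyme / Medium: pH 7.5 Tris (50 mM) with NaCl 150 mM, Tween 20 0.05% / Compound: single-point dosing at 5 µM, 0.2% DMSO / Incubation: enzyme reaction carried out at room temperature / Detection: AMC fluorescence, 355/460 nm / Read-out basis: percent inhibition scaled between no-compound controls and no-enzyme blanks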
EP2 antag – human EP2 receptor antagonists, primary screen, TR-FRET cAMP, C6 glioma cells; C6 glioma cells expressing human EP2; cells stimulated with saturating PGE2; Prostaglandin E2 receptor EP2 subtype (Homo sapiens), P43116; inhibition, % at 25 µM; 0.52% of 260,000 active;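 active = percent inhibition above 40 after rounding to a whole number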;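 note: rat C6 glioma host cells with rolipram phosphodiesterase inhibitor present; the protocol text gives 20 µM as final concentration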
FXIa inh 1536 – human FXIa protease inhibitors, primary screen, biochemical, 1536-well; AID 798, 2007; inhibition, % at 5 µM; 0.14% of 220,000 active; purified FXIa, Boc-Glu-Ala-Arg-AMC fluorogenic substrate; Coagulation factor XI (Homo sapiens), P03951;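 active = inhibition of at least 40%; inactive = inhibition below 40%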;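 note: fluorescence of freed AMC excited at 355 nm; 0% = enzyme without compound and 100% = no enzyme blank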
Target sequence (P03951 19-387 limits assumed): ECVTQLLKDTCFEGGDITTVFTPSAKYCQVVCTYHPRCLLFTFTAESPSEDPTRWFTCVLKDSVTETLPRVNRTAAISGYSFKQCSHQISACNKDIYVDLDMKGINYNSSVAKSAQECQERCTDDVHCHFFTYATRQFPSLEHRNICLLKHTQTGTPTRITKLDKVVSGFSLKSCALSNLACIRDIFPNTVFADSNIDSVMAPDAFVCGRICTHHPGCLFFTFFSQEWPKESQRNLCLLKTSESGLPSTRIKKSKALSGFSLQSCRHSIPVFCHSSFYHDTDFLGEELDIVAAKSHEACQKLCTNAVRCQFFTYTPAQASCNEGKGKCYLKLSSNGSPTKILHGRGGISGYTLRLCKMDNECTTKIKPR
Target sequence (P03951 388-625 limits assumed): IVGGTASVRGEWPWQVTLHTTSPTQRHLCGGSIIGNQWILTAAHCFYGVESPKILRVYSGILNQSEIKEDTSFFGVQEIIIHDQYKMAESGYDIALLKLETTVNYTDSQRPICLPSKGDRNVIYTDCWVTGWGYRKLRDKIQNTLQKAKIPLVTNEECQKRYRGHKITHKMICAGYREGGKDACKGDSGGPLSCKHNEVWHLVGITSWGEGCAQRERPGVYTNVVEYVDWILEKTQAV
* marks the source's active call; other numbers are inactive results; i = inactive; . = not tested or not shown; ! = not active in a repeat.

SMILES | KLK5 inh | FXIIa inh | EP2 mod | thrombin 1536 | EP2 antag | FXIa inh 1536
CC(C)N1CCN(c2ccncc2S(=O)(=O)N2CCCCC2)CC1 | . | . | 1 | . | 41* | .
Cc1c(Cl)c(S(N)(=O)=O)cc(S(N)(=O)=O)c1NC(=O)c1ccc(Cl)cc1 | . | . | 36 | . | 45* | .
CCOC(=O)c1c(NC(=O)CSc2nc3ccccc3o2)sc(C)c1C | -3 | 2 | 38 | -7 | 5 | -7
CC12COC3(C(=O)Nc4nccs4)CC1CCC32C (stereo not given) | 72* | 14 | -21 | 12 | 12 | 1
CC(=O)Nc1ccc(S(=O)(=O)Nc2nc3ccccc3nc2-n2ccc(=NC(=O)c3ccccc3)cc2)cc1 | 2 | 5 | -15 | -7 | 6 | -2
Cc1ccc(C2C=C(c3ccccc3)Nc3nc(N4C(=O)CCC4=O)nn32)cc1 (stereo not given) | 0 | 6 | -19 | 48* | 4 | 2
CS(=O)(=O)N(CC(=O)N/N=C/c1ccccc1C(=O)O)c1cccc(Cl)c1Cl | 16 | 57* | 6 | 20 | 8 | 36
O=C(Nc1cccc(Cl)c1N1CCCC1)c1ccc([N+](=O)[O-])o1 | -9 | 7 | 29 | 3 | 6 | -4
Cn1c(NN)nc2c(c1=O)C1(CCCC1)Cc1ccccc1-2 | . | . | 59 | . | 10 | .
CCn1c(=O)c2c(nc(SCC(=O)c3ccc(C)cc3)n2C)n(C)c1=O | . | . | -26 | . | 9 | .
O=C(COc1ccccc1)N/N=C/c1sc(=O)n(Cc2cccc(C(=O)O)c2)c1Cl | -1 | 1 | 19 | -9 | 6 | -5
Cc1cc(C(C#N)c2cccc(Cl)c2)n2ncnc2n1 (stereo not given) | -1 | 42* | 31 | 1 | . | 14
O=C(Cc1ccccc1)N1CCC(C(=O)N2CCC(c3ccncc3)CC2)CC1 | . | . | -18 | . | 9 | .
Cc1cccc(CN2CCN(CC(=O)O)C2=O)c1 | -15 | 6 | -6 | -2 | 1 | -1
Cc1c(/C(Cc2ccccc2)=N/O)c2ccccc2n1C | -5 | 7 | 63* | -1 | 1 | 1
COC(=O)CC1C(=O)NCCN1C(=O)Nc1cccc(Cl)c1 (stereo not given) | 5 | 9 | -11 | -1 | 3 | 2
O=C(NCCN1C(=O)C2C3C=CC(C3)C2C1=O)Nc1ccccc1 (stereo not given) | 39 | 107* | 23 | 18 | 6 | 5
COc1cc(/C=C(\C#N)c2nc3ccc(C)cc3[nH]2)c([N+](=O)[O-])cc1OC | -3 | 19 | -26 | 5 | 33 | 5
COc1ccc(C2=NN(C(C)=O)C(c3ccc(OC)c(OC)c3)C2)c(O)c1 (stereo not given) | . | . | -123 | . | 10 | .
c1ccc(Nc2cccc(Nc3ccccc3)c2)cc1 | 48* | 17 | 31 | 14 | 9 | 10
CCCC(=O)N1c2ccc(-c3csc(NC(=O)c4cccc(OC)c4)n3)cc2CC1C (stereo not given) | . | . | -48 | . | 7 | .
COc1ccc(CCNC(=O)COc2ccc3c(C)cc(=O)oc3c2)cc1OC | . | . | -54 | . | 11 | .
Cc1ccccc1C1C(C#N)=C(N)NC(S)=C1C#N (stereo not given) | . | . | 71* | . | 14 | .
COc1ccc(S(=O)(=O)Nc2cc3c4c(oc3c3ccccc23)CC(C)(C)CC4=O)cc1 | 48* | -5 | 5 | 24 | 10 | 3
c1cncc(-c2nc(NCCCN3CCOCC3)c3c4c(sc3n2)CCC4)c1 | -8 | 5 | -38 | -28 | 8 | -11
SMILES | KLK5 inh | FXIIa inh | EP2 mod | thrombin 1536 | EP2 antag | FXIa inh 1536
CC(=O)O[C@H]1CC[C@@]2(C)C(=CC[C@H]3[C@H]2CC[C@]2(C)[C@@H]4[C@@H](C)[C@]5(CC[C@H](C)CN5)O[C@@H]4C[C@@H]32)C1 | . | . | 11 | . | 45* | .
Cc1ccc2oc(C(=O)N3CCC4(CC3)NC(=O)c3cccnc3N4C)cc(=O)c2c1 | . | . | -12 | . | 0 | .
Cc1ccc2c(c1)-c1c(ssc1=S)C(C)(C)N2C(=O)CSC1=NCCS1 | -5 | 12 | 45 | -251 | 8 | 4
OCc1ccccc1O[C@@H]1O[C@H](CO)[C@@H](O)[C@H](O)[C@H]1O | . | . | 2 | . | 9 | .
C=CCN1C(=O)C(C(C)CC)NC1=S (stereo not given) | 88* | 23 | 12 | 41* | 8 | 36
CCC1=NN(C(=O)Cc2ccc([N+](=O)[O-])cc2)C(O)(C(F)(F)F)C1 (stereo not given) | 25 | 56* | 4 | 22 | 8 | 28
Cc1ccc(S(=O)(=O)N2CCSC2)cc1C | -2 | -8 | -14 | -6 | 109*! | -6
Cn1c(=O)cc(OCCCC(=O)NC2CCCC2)c2ccccc21 | 70* | 23 | -1 | 17 | 0 | 17
COC(=O)c1sc(-c2ccccc2)cc1NC(C)=O | -12 | 1 | 24 | -13 | 11 | -3
O=C(c1ccncc1)N(CCc1ccccc1)Cc1nc2ccccc2c(=O)[nH]1 | . | . | 1 | . | 7 | .
O=C1SCCC1NC(=O)C(c1ccccc1)c1ccccc1 (stereo not given) | 94* | 40* | 15 | 14 | 2 | 60*
CCN(CC)CCN1C(=O)c2ccccc2NC1c1ccccc1F (stereo not given) | 41* | 16 | 16 | 25 | 7 | 13
COc1ccc(CN(Cc2nc3ccccc3c(=O)[nH]2)C(=O)C2CC2)cc1 | . | . | -25 | . | 8 | .
CC1CCN(c2nc3c(c(=O)[nH]2)CN(Cc2ccccc2F)CC3)CC1 | . | . | -67 | . | 2 | .
COc1ccc(C(=O)c2cnc3cc4c(cc3c2C)OCO4)cc1 | 74* | 0 | -8 | 34 | 19 | 9
O=C(c1ccco1)N1N=C(c2ccc(Cl)cc2)CC1(O)C(F)(F)F (stereo not given) | -4 | 6 | 61* | -7 | 7 | -4
C=CCN1C(=O)C(C)NC1=S (stereo not given) | 0 | 9 | -12 | -9 | 3 | 3
Cc1ccc(OCC(=O)N2CCCCC2)c(Br)c1 | 48* | 1 | 8 | 3 | -1 | -1
COc1ccc(CC[N@+]2(C)COc3cc4oc(=O)cc(C)c4cc3C2)cc1OC | . | . | 16 | . | 51* | .
COc1cc(OC)c(-c2nc(-c3cccnc3)no2)cc1OC | . | . | -4 | . | 15 | .
COc1ccccc1C1(O)CCN(CC(O)c2ccc3c(c2)CCO3)CC1 (stereo not given) | . | . | -46 | . | 6 | .
Cc1cccc(C(=O)N/N=C/c2ccc(OC3CSC3)cc2)c1 | -23 | 10 | 16 | 1 | 8 | -8
CC(=O)c1ccc(NC(=O)/C(Cl)=C/c2ccccc2)cc1 | 34 | 33 | -25 | 19 | 3 | 57*
